Screening results as filed in PubChem.
KCNQ1 block: blocks the human KCNQ1 potassium channel; 310,000 compounds, 1.3% hits; P51787; B-score at 10 µM; CHO-K1 KCNQ1, FluxOR thallium flux fluorescence; active compounds read high;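 active = compounds whose thallium flux B-score, printed positive for inhibition, exceeds three library SD while starting fluorescence stays within three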;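 note: channel opened by potassium depolarization with thallium stimulus after 20 min compound exposure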
Target sequence (P51787 whole entry, looked up): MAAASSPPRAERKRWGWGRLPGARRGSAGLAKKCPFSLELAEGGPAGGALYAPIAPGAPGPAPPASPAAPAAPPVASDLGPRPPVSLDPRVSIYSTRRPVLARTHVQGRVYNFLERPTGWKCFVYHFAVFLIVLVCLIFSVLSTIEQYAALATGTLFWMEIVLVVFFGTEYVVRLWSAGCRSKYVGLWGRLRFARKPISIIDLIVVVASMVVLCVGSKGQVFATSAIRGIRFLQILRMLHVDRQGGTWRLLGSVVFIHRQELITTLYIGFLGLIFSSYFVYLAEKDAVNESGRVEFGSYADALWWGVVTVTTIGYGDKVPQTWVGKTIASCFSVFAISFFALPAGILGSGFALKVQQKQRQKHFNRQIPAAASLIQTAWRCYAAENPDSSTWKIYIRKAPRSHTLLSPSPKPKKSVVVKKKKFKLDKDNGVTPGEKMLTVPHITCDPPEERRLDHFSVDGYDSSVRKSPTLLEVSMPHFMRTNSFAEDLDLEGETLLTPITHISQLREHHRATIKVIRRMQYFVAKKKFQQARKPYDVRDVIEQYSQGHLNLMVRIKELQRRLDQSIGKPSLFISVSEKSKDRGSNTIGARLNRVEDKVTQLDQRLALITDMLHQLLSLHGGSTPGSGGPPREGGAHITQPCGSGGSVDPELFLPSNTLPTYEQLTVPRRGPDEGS
KCNK9 block: inhibitors of human KCNK9 two-pore domain potassium channel. Q9NPC2. 310,000 compounds, 1.2% hits. B-score at 10 µM. HEK293 KCNK9, FluxOR thallium flux fluorescence; active compounds read low;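 active = ratio B-score over 3 SD below the library mean, with starting fluorescence within 5 SD of its mean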;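 note: negative B-score means less thallium flux so channel inhibition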
KCNQ1 pot: potentiates or activates the human KCNQ1 potassium channel; P51787; CHO-K1 KCNQ1, thallium flux FluxOR fluorescence; active compounds read high; B-score at 10 µM; 310,000 compounds, 0.35% hits;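 active = fluorescence ratio B-score, a plate-corrected score, at least three library SD, with initial intensity B-score within 5 SD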
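assay system = CHO-K1 cells stably expressing KCNQ1 | medium = assay buffer, equal DMSO in all wells | timing = 37 °C overnight plating, 90-min dark dye load, 20-min compound pretreatment | measured by = kinetic FluxOR thallium fluorescence, 10-s 1-Hz baseline, 110-s post-stimulus read | measure = fluorescence change relative to baseline, converted to B score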
KCNK3 block: human KCNK3 channel inhibition, primary screen; CHO-KCNK3 thallium flux, FluxOR fluorescence; active compounds read low; B-score at 10 µM; 340,000 compounds, 0.84% hits; AID 602410;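 active = B-score under library mean minus 4 SD, starting fluorescence ratio at most library mean plus 5 SD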;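 note: more negative B-score means stronger inhibition of thallium flux through KCNK3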
hERG rescue: shields human hERG channel from block by proarrhythmic agents. AID 1511. activation (rescue from dofetilide block), less the hit threshold, % at 10 µM. 310,000 compounds, 0.51% hits. CHO-hERG, FluxOR thallium flux, dofetilide IC70 present. Q12809;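 active = activation above the mean of controls blocked by dofetilide plus 5 SD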;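 note: thallium influx through hERG after potassium depolarization seen as dye fluorescence rise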
Kir21 block: inhibitors of mouse Kir2.1 inward-rectifier potassium channel; P35561; HEK293-Kir2.1, FluxOR thallium flux fluorescence; active compounds read low; B-score at 10 µM; 310,000 compounds, 0.85% hits;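 active = fluorescence ratio B-score at or below minus 3 SD of library scores, with starting-brightness B-score within 2 SD, cut at about -4.2 in these data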;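 note: channel flux triggered by added potassium and thallium sulfate stimulus; B-score of peak minus minimum fluorescence over baseline after thallium stimulus; more negative B-score means stronger Kir2.1 block with less thallium influx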
The depositor's hits bear a star; i = inactive; · = no result shown. Hits are enriched below; roughly 3.7% of the tested compounds scored in any of these assays.

SMILES	KCNQ1 block	KCNK9 block	KCNQ1 pot	KCNK3 block	hERG rescue	Kir21 block
CN(C)Cc1cc(C(C)(C)c2ccccc2)ccc1O	·	·	·	i	·	·
Cc1ccc(S(=O)(=O)Nc2c(C)n(C)n(-c3ccccc3)c2=O)cc1C(=O)OC(C)C(=O)c1ccccc1 (stereo unspecified)	·	·	·	i	·	·
Cc1ccc(-c2nc(CNC(=O)c3ccco3)cs2)cc1	i	i	i	i	-10.4	1.4
CCOc1ccc(N=Nc2ccc(O)c3ncccc23)cc1	i	i	i	i	10.6*	1.68
CCCn1c(N)c(C(=O)CSc2nc(C)nc3sc(C)c(C)c23)c(=O)[nH]c1=O	i	i	i	i	3.3	-0.86
CCOc1ccc(CN(C)CC(O)COC(c2ccc(OC)cc2)c2ccc(OC)cc2)cc1 (stereo unspecified)	i	i	i	i	-24.4	-7.66*
CCOC(=O)C1CCCN(C(=O)c2ccc(S(=O)(=O)Nc3ccccc3OC)cc2)C1 (stereo unspecified)	·	·	·	i	·	·
CCOc1ccc2[nH]c(=O)c(CN(Cc3ccco3)Cc3nnnn3Cc3ccccc3)cc2c1	i	i	i	i	-16.9	0.22
CCOP(=O)(OCC)c1nc(-c2ccc(C)cc2)oc1N1CCOCC1	i	i	i	i	-3.2	-0.81
CCOc1ncccc1C(=O)OC(C)C(=O)Nc1ccc(Cl)cn1 (stereo unspecified)	·	·	·	i	·	·
CC1=NNC(=O)C1CC(=O)N/N=C/C=C/c1ccccc1 (stereo unspecified)	i	i	i	i	21.0*	0.88
O=C(Nc1nnc(-c2ccc(F)cc2)o1)c1cc(Cl)sc1Cl	i	i	23*	i	10.1*	-0.7
COc1ccc(CNc2nc3ccccc3n2C)c(OC)c1	i	i	i	i	-11.1	-0.07
CCN(C(=O)CCc1nc(-c2ccc(OC)cc2)no1)c1cc(OC)ccc1OC	i	-7.55*	i	i	-8.2	-0.78
Cc1ccc(S(=O)(=O)N2c3ccccc3CC2C)cc1 (stereo unspecified)	i	i	i	i	-14.9	-2.45
CC1CCC(NC(=O)c2cc3ccccc3cc2O)CC1 (stereo unspecified)	·	·	·	-10.9*	·	·
COc1cc(NC(=S)NCCC(c2ccccc2)c2ccccc2)cc(OC)c1	6*	i	i	i	-9.8	0.69
NCCCC[C@H]1CNC(=O)C(=O)N1CCc1cccc(F)c1	i	i	i	i	-3.7	-0.72
COc1ccc(-c2cc(C(=O)Nc3cc(Cl)ccc3O)no2)cc1	i	i	i	i	-3.8	0.75
CCN(Cc1ccccc1)C(c1ccccn1)c1nnnn1C(C)(C)CC (stereo unspecified)	i	-8.05*	i	i	-4.9	-2.17
CN(C)c1ccc(/C=C/c2ccc3c4ccccc4ccc3[n+]2-c2ccccc2)cc1	·	·	·	-15.5*	·	·
CN(Cc1ccco1)C(=O)CSc1nc(C2CC2)n(-c2ccccc2)n1	·	·	·	i	·	·
CCC(c1nnc(SCC(=O)Nc2ccc(NC(C)=O)cc2)n1Cc1ccccc1)N(C)C (stereo unspecified)	i	i	i	i	-6.4	-0.02
CCCCCNC(=O)c1ccc2c(=O)[nH]c3c(C(=O)NCC4CCCO4)sc(=S)n3c2c1 (stereo unspecified)	i	i	i	i	-20.2	1.1
COc1ccc(NC(=O)c2ccc(Cl)c(S(=O)(=O)N3CCc4ccccc4C3)c2)cn1	i	i	i	-10.2*	-13.2	-0.17
SMILES	KCNQ1 block	KCNK9 block	KCNQ1 pot	KCNK3 block	hERG rescue	Kir21 block
CCCCOc1ccccc1NC(=O)Cn1c(-c2nonc2N)nc2ccccc21	i	i	i	-8.84*	-9.4	-0.93
Cc1ccc(-c2csc(/C(C#N)=C(\O)CCl)n2)cc1	6*	i	i	i	-19.9	1.66
COc1ccccc1CNS(=O)(=O)c1c(C)nc2sccn2c1=O	i	i	i	i	-4.5	-2.69
COCCNC(=O)c1cccc(Nc2nc(-c3ccccc3)c3cc(Cl)ccc3n2)c1	i	-6.81*	i	i	-7.2	1.95
O=C(Nc1ccc(Br)cc1)c1cccc2c1C(=O)N(C1CCCCC1)C2	i	i	i	i	-9.1	0.42
S=c1[nH]c2cc(-c3ccccc3)ccc2o1	i	i	63*	i	44.7*	1.71
CN(C)CCCN(C(=O)CCc1ccccc1)c1nc2c(F)cccc2s1	i	i	i	i	-12.9	-2.05
O=C1c2ccccc2NC(c2ccccc2O)N1O (stereo unspecified)	i	i	8*	i	-5.4	-1.99
CCNC(=S)NNC(=O)c1ccccn1	i	i	i	i	-8.8	0.66
CC/C(C)=N/Oc1nc(C)cc(C)n1	i	i	i	i	-5.3	2.28
COC(=O)c1sccc1NC(=O)c1cc(-c2cc(C)ccc2C)nc2ccccc12	i	i	i	i	-16.0	0.02
COc1cc(C(=O)Nc2cccc(S(=O)(=O)N3CCCC3)c2)cc(OC)c1C	i	-7.72*	i	i	-12.4	-0.93
COC(=O)C1CCN(C(=O)c2cc(-c3ccc(Cl)s3)nc3ccccc23)CC1	·	·	·	-9.12*	·	·
Cc1ccc(Sc2cnn(-c3ccccc3)c(=O)c2Cl)cc1	10*	i	i	i	-7.4	-3.17
O=C(c1ccco1)N1CCN(C(=O)c2ccccc2OCc2ccc(Cl)cc2)CC1	i	i	i	i	-14.6	0.02
COC(=O)CCC(=O)c1ccn(S(=O)(=O)c2ccccc2)c1	i	i	i	i	-8.7	-3.24
COc1ccccc1N(C)S(=O)(=O)c1ccc(C(=O)Nc2nc(C)cs2)cc1	i	i	i	i	-12.1	0.14
COc1ccc(C(=O)NCCc2nnc3ccc(SCC(=O)Nc4ccccc4)nn23)cc1	i	i	i	i	-5.5	0.11
COc1ccccc1CCC(=O)Nc1cccc(S(=O)(=O)N2CCCCCC2)c1	6*	i	i	i	-12.7	-1.39
CSC1=C(C#N)C(CC(C)C)C2=C(CCCC2=O)N1 (stereo unspecified)	i	i	i	i	-3.7	0.18
